Article PMC5812400 (ESMO Open, 2018)
“And” between values parts separate entries of the source, which are not always exact repeats. Equal entries are not always repeated.

What was measured:
[1] = Plasma PK of milled TAK-228 in TAK-228+P and TAK-228 QW arms, LC-MS/MS; type: in vivo, human; details: for Cmax / Tmax / AUC(0-t) / AUC(0-inf) / Vd/F / half-life: human, plasma, oral
In short: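 Milled capsules given fasted. Combination arm sampled on cycle 1 day 2, the first dosing day, ~24 h after IV taxane 80 mg/m2; QW arm sampled on cycle 1 day 1. LC-MS/MS validated over 1–1000 ng/mL. PK parameters summarised descriptively (geometric/arithmetic means, medians, CV).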

[2] = test system: adult patients with advanced non-haematological malignancies; assay: DLT and MTD/RP2D determination, phase I dose escalation of milled TAK-228; type: in vivo, human; details: for Maximum tolerated dose (MTD) / Recommended phase II dose (RP2D): milled
In short: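 Open-label dose escalation at four US sites with milled oral capsules, fasted, in 28-day cycles. Arms: QD days 1–28 (start 4 mg); QD days 2–4, 9–11, 16–18, 23–25 (start 6 mg) with IV taxane 80 mg/m2 on days 1, 8 and 15, ~24 h before dosing; QW days 1, 8, 15, 22 (start 20 mg). DLT: drug-related AE preventing further escalation. MTD: dose giving ≤1 DLT in cycle 1. DLT-evaluable: ≥75% of planned cycle 1 doses, or stopped earlier for a drug-related AE.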

[3] = test system: advanced non-haematological malignancies; assay: Tumour response; type: in vivo, human
In short: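 Response assessed by RECIST 1.1 on contrast CT or MRI of chest, abdomen and pelvis; bone scans allowed for bone metastases. Same modality kept per patient. Baseline scan within 4 weeks before first dose, then cycle 3 day 1 and every two cycles until end of study or discontinuation. ORR = CR+PR; clinical benefit = CR+PR+SD, and CR+PR+SD ≥6 months.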

[4] = Plasma PK of TAK-228 4 mg in single-agent QD PK run-in; type: in vivo, human; details: for AUC(0-inf) / Cmax: geometric mean (%CV)
In short: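 Run-in ≤14 days before cycle 1. Three visits ≥48 h apart, each a 4 mg oral dose: unmilled fasted, milled after high-fat breakfast, milled fasted. No proton pump inhibitor within 5 days or H2 antagonist within 24 h. LC-MS/MS validated over 1–1000 ng/mL. ANOVA on log Cmax and AUC (treatment fixed, patient random); geometric mean ratios with 90% CI.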

[5] = test system: patients with haematological malignancies or advanced solid tumours; details: unmilled TAK-228, haematological malignancies; ref 7 11; cited from earlier work
[6] = human, plasma, oral, 4 mg, 4 mg milled, fed (high-fat breakfast)

Q: Which “CL/F, geometric mean (CV)” value ([1]; QW 20 mg (n=7)) does the source give for CC(C)n1nc(-c2ccc3oc(N)nc3c2)c2c(N)ncnc21 [TAK-228, Sapanisertib] here?
A: 15.1 (46) L/hour

Q: And the “CL/F, geometric mean (CV)” value ([1]; QW 30 mg (n=13))?
A: 18.3 (63) L/hour

Q: What about the “Effect of paclitaxel administered 24 hours before TAK-228 on TAK-228 PK” value ([1]; combination arm vs QD arm (4 mg, milled, fasted)) of the same compound?
A: no clinically meaningful effects

Q: What about the Cmax ([1]; 4 mg) of the same compound?
A: 28.5 ng/mL

Q: What about the Tmax ([1]; 4 mg) of the same compound?
A: 2.2 h

Q: What about the AUC(0-t) ([1]; 6 mg) of the same compound?
A: 244 ng·h/mL

Q: What about the AUC(0-inf) ([1]; 20 mg) of the same compound?
A: 1330 ng·h/mL

Q: And the AUC(0-t) ([1]; 20 mg)?
A: 1240 ng·h/mL

Q: And the Cmax ([1]; 20 mg)?
A: 209 ng/mL

Q: What about the Vd/F ([1]; 20 mg) of the same compound?
A: 125 L

Q: And the half-life ([1]; 20 mg)?
A: 6.1 h

Q: What about the AUC(0-inf) ([1]; 30 mg) of the same compound?
A: 1640 ng·h/mL

Q: What about the AUC(0-t) ([1]; 30 mg) of the same compound?
A: 1530 ng·h/mL

Q: What about the Cmax ([1]; 30 mg) of the same compound?
A: 235 ng/mL

Q: And the Tmax ([1]; 30 mg)?
A: 1 h

Q: And the Vd/F ([1]; 30 mg)?
A: 155 L

Q: What about the half-life ([1]; 30 mg) of the same compound?
A: 6 h

Q: And the “Patients with DLT” value ([2]; QD 3 mg, 10 patients, grade 3 thrombocytopaenia)?
A: one patient experienced a DLT

Q: And the “DLT-evaluable patients with at least one DLT” value ([2]; QD 4 mg)?
A: 3/6

Q: And the “Patients with DLT” value ([2]; QW 20 mg)?
A: none of the six patients

Q: And the “Patients with DLT” value ([2]; QW 30 mg, cohort expanded to 12 patients, grade 3 adverse drug reaction)?
A: 1 patient

Q: And the “Patients with DLT” value ([2]; QW 30 mg, initial six DLT-evaluable patients)?
A: none experiencing DLTs

Q: And the “Maximum tolerated dose (MTD)” value ([2]; QD 3 days/week in combination with paclitaxel 80 mg/m^2)?
A: 6 mg

Q: What about the “Recommended phase II dose (RP2D)” value ([2]; in combination with paclitaxel 80 mg/m^2) of the same compound?
A: 4 mg

Q: And the “Maximum tolerated dose (MTD)” value ([2]; single-agent QD)?
A: 3 mg

Q: And the “Recommended phase II dose (RP2D)” value ([2]; single-agent QD)?
A: 3 mg

Q: What about the “Maximum tolerated dose (MTD)” value ([2]; single-agent QW) of the same compound?
A: 30 mg

Q: What about the “Recommended phase II dose (RP2D)” value ([2]; single-agent QW) of the same compound?
A: 30 mg

Q: And the “Best overall response: CR” value ([3]; QD 3 mg (n=11))?
A: 0 n (%)

Q: And the “Best overall response: PD” value ([3]; QD 3 mg (n=11))?
A: 3 (27) n (%)

Q: What about the “Best overall response: PR” value ([3]; QD 3 mg (n=11)) of the same compound?
A: 1 (9) n (%)

Q: And the “Best overall response: SD (<6 months)” value ([3]; QD 3 mg (n=11))?
A: 3 (27) n (%)

Q: What about the “Best overall response: SD (≥6 months)” value ([3]; QD 3 mg (n=11)) of the same compound?
A: 3 (27) n (%)

Q: And the “Clinical benefit rate CR+PR + SD” value ([3]; QD 3 mg (n=11))?
A: 7 (64) n (%)

Q: What about the “Clinical benefit rate CR+PR + SD ≥6 months” value ([3]; QD 3 mg (n=11)) of the same compound?
A: 4 (36) n (%)

Q: What about the “Objective response rate (CR+PR)” value ([3]; QD 3 mg (n=11)) of the same compound?
A: 1 (9) n (%)

Q: What about the “Best overall response: CR” value ([3]; QD 4 mg (n=6)) of the same compound?
A: 0 n (%)

Q: What about the “Best overall response: PD” value ([3]; QD 4 mg (n=6)) of the same compound?
A: 3 (50) n (%)

Q: And the “Best overall response: PR” value ([3]; QD 4 mg (n=6))?
A: 1 (17) n (%)

Q: What about the “Best overall response: SD (<6 months)” value ([3]; QD 4 mg (n=6)) of the same compound?
A: 0 n (%)

Q: And the “Best overall response: SD (≥6 months)” value ([3]; QD 4 mg (n=6))?
A: 1 (17) n (%)

Q: And the “Clinical benefit rate CR+PR + SD” value ([3]; QD 4 mg (n=6))?
A: 2 (33) n (%)

Q: What about the “Clinical benefit rate CR+PR + SD ≥6 months” value ([3]; QD 4 mg (n=6)) of the same compound?
A: 2 (33) n (%)

Q: And the “Objective response rate (CR+PR)” value ([3]; QD 4 mg (n=6))?
A: 1 (17) n (%)

Q: What about the “Best overall response: CR” value ([3]; QD Total (n=17)) of the same compound?
A: 0 n (%)

Q: What about the “Best overall response: PD” value ([3]; QD Total (n=17)) of the same compound?
A: 6 (35) n (%)

Q: And the “Best overall response: PR” value ([3]; QD Total (n=17))?
A: 2 (12) n (%)

Q: And the “Best overall response: SD (<6 months)” value ([3]; QD Total (n=17))?
A: 3 (18) n (%)

Q: And the “Best overall response: SD (≥6 months)” value ([3]; QD Total (n=17))?
A: 4 (24) n (%)

Q: What about the “Clinical benefit rate CR+PR + SD” value ([3]; QD Total (n=17)) of the same compound?
A: 9 (53) n (%)

Q: And the “Clinical benefit rate CR+PR + SD ≥6 months” value ([3]; QD Total (n=17))?
A: 6 (35) n (%)

Q: What about the “Objective response rate (CR+PR)” value ([3]; QD Total (n=17)) of the same compound?
A: 2 (12) n (%)

Q: And the “Objective response rate (ORR)” value ([3]; QD arm)?
A: 12%

Q: What about the “Overall clinical benefit rate (CR+PR + SD)” value ([3]; QD arm (9/17 patients)) of the same compound?
A: 52.9%

Q: And the “Best overall response: CR” value ([3]; QW 20 mg (n=7))?
A: 0 n (%)

Q: What about the “Best overall response: PD” value ([3]; QW 20 mg (n=7)) of the same compound?
A: 3 (43) n (%)

Q: What about the “Best overall response: PR” value ([3]; QW 20 mg (n=7)) of the same compound?
A: 0 n (%)

Q: What about the “Best overall response: SD (<6 months)” value ([3]; QW 20 mg (n=7)) of the same compound?
A: 3 (43) n (%)

Q: What about the “Best overall response: SD (≥6 months)” value ([3]; QW 20 mg (n=7)) of the same compound?
A: 0 n (%)

Q: What about the “Clinical benefit rate CR+PR + SD” value ([3]; QW 20 mg (n=7)) of the same compound?
A: 3 (43) n (%)

Q: And the “Clinical benefit rate CR+PR + SD ≥6 months” value ([3]; QW 20 mg (n=7))?
A: 0 n (%)

Q: What about the “Objective response rate (CR+PR)” value ([3]; QW 20 mg (n=7)) of the same compound?
A: 0 n (%)

Q: What about the “Best overall response: CR” value ([3]; QW 30 mg (n=13)) of the same compound?
A: 0 n (%)

Q: What about the “Best overall response: PD” value ([3]; QW 30 mg (n=13)) of the same compound?
A: 3 (23) n (%)

Q: What about the “Best overall response: PR” value ([3]; QW 30 mg (n=13)) of the same compound?
A: 0 n (%)

Q: And the “Best overall response: SD (<6 months)” value ([3]; QW 30 mg (n=13))?
A: 5 (39) n (%)

Q: And the “Best overall response: SD (≥6 months)” value ([3]; QW 30 mg (n=13))?
A: 1 (8) n (%)

Q: And the “Clinical benefit rate CR+PR + SD” value ([3]; QW 30 mg (n=13))?
A: 6 (46) n (%)

Q: What about the “Clinical benefit rate CR+PR + SD ≥6 months” value ([3]; QW 30 mg (n=13)) of the same compound?
A: 1 (8) n (%)

Q: What about the “Objective response rate (CR+PR)” value ([3]; QW 30 mg (n=13)) of the same compound?
A: 0 n (%)

Q: And the “Best overall response: CR” value ([3]; QW Total (n=20))?
A: 0 n (%)

Q: What about the “Best overall response: PD” value ([3]; QW Total (n=20)) of the same compound?
A: 6 (30) n (%)

Q: And the “Best overall response: PR” value ([3]; QW Total (n=20))?
A: 0 n (%)

Q: And the “Best overall response: SD (<6 months)” value ([3]; QW Total (n=20))?
A: 8 (40) n (%)

Q: What about the “Best overall response: SD (≥6 months)” value ([3]; QW Total (n=20)) of the same compound?
A: 1 (5) n (%)

Q: What about the “Clinical benefit rate CR+PR + SD” value ([3]; QW Total (n=20)) of the same compound?
A: 9 (45) n (%)

Q: And the “Clinical benefit rate CR+PR + SD ≥6 months” value ([3]; QW Total (n=20))?
A: 1 (5) n (%)

Q: And the “Objective response rate (CR+PR)” value ([3]; QW Total (n=20))?
A: 0 n (%)

Q: What about the “Objective response rate (ORR)” value ([3]; QW arm) of the same compound?
A: 0%

Q: What about the “Overall clinical benefit rate (CR+PR + SD)” value ([3]; QW arm (9/20 patients)) of the same compound?
A: 45%

Q: And the AUC(0-inf) ([4]; human, plasma, oral, 4 mg, 4 mg milled, fasted)?
A: 369 ng·h/mL

Q: What about the AUC(0-inf) [4, 6] of the same compound?
A: 383 ng·h/mL

Q: What about the Cmax [4, 6] of the same compound?
A: 21.6 ng/mL

Q: And the Cmax ([4]; human, plasma, oral, 4 mg, 4 mg unmilled, fasted)?
A: 34 ng/mL

Q: And the Tmax ([4]; human, plasma, oral, 4 mg, Tmax, median (range), 4 mg milled, fed (high-fat breakfast))?
A: 6 h

Q: What about the “Reduction in geometric mean Cmax, fed versus fasted” value ([4]; milled 4 mg, high-fat breakfast vs empty stomach) of the same compound?
A: ~ 40% and 40%

Q: What about the “Incidence of grade ≥3 drug-related AEs” value [5] of the same compound?
A: 31%
